In article PMC8814381 (EBioMedicine, 2022):

Experiments:
[1] = system: MDA-MB-231 human breast cancer tumours; type: in vivo, athymic mice; settings: 0.2–1.0 mg/kg i.v., imaged 6–72 h, PDE unit, normal tissue thigh
Summary of the method: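 Female athymic mice, 4–5 weeks old, bore s.c. MDA-MB-231 tumours (1.0 × 10⁶ cells, right back). They received test compound or free dye i.v. (tail vein) at 0.2, 0.5 or 1 mg/kg. Prescans were taken before injection, and 800 nm NIR imaging followed at 6–72 h. The tumour-to-background ratio used ROIs over the whole tumour and over normal tissue (thigh muscle). Statistics: ANOVA.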

[2] = system: TNBC MDA-MB-231 or ER-positive IOWA-1T tumours; experiment: Intraoperative imaging of orthotopic MFP xenografts, recurrence follow-up; type: in vivo, athymic mice; settings: 0.5 mg/kg i.v.; for average volume of the recurrent tumours: four weeks after tumour resection
Summary of the method: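 MDA-MB-231 or IOWA-1T cells were injected s.c. at the nipple base into the fourth abdominal fat pad of athymic mice. Once tumours formed, mice received PBS, free dye or test compound at 0.5 mg/kg i.v. After 24 h, tumours were resected with a 2 mm margin under NIR camera monitoring. PBS controls were resected by palpation and direct visualization only. Adverse events during removal and later recurrence at the resection site were recorded.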

[3] = system: triple-negative PDX cells (stage IV) tumours; experiment: Image-guided tumour resection in a PDX tumour model, recurrence follow-up; type: in vivo, NSG mice; settings: four weeks after image-guided surgery
Summary of the method: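 Female NSG mice, 4–5 weeks old, carried triple-negative PDX (stage IV) tumours in the mammary fat pads. At 200–300 mm³ they were randomized into five groups: test probe, free dye, two control peptide–dye conjugates, or PBS. Agents were given i.v. (tail vein) at an equivalent of 0.5 mg/kg. After 24 h, tumours were excised with a ~2 mm margin under NIR camera guidance (not for PBS). Wounds were sutured, and recurrence was assessed 4 weeks later.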

[4] = system: multiple subtypes of breast cancer; experiment: Overall recurrence in multiple breast cancer animal models; type: in vivo, mice
PDX tumour margins = experiment: Histological analysis; type: in vivo, NSG mice; settings: PDX model, H&E and Ki-67, sixteen mammary tissue samples from eight mice
Summary of the method: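 Tumour-margin tissue (~2 mm³) taken at the 6 and 12 o'clock positions around resected PDX tumours in NSG mice. Samples were fixed 24 h in buffered 3.7% formalin, then moved to 70% ethanol. They were paraffin-embedded and cut into 4 μm sections for staining.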

[5] = cited from earlier work

Molecule	tumour/normal tissue ratio of NIR signal [1]	adverse events related to administration during tumour removal [2]	average volume of the recurrent tumours [2]	average volume of the recurrent tumours [3]	average recurrent tumour volume, multiple subtypes of breast cancer ([4]; Figures 4,6 pooled)	positive margin rate (PDX tumour margins)	specificity ([4]; from tumour recurrence rate 8%, N = 2/24)	stability [5]	water solubility [5]
CC1(C)C(/C=C/C=C/C=C/C=C2\N(CCCCS(=O)(=O)O)c3ccc4ccccc4c3C2(C)C)=[N+](CCCCS(=O)(=O)[O-])c2ccc3ccccc3c21 [ICG, indocyanine green]	~1	no apparent adverse events	423 mm^3	1952 mm^3	1188 mm^3				
ICG-p28: NIR fluorescence imaging probe composed of tumour-targeting peptide p28 and the NIR dye indocyanine green (ICG)		no apparent adverse events	197 mm^3	403 mm^3		malignant cell free margin	92%		
p28: Pseudomonas aeruginosa azurin-derived cell-penetrating peptide, tested in two phase I clinical trials								stable	highly water soluble
